Source: PubChem BioAssay (Johns Hopkins Ion Channel Center)
RGS4 pot = potentiators or activators of RGS4; AID 463111; actives 0.92% (n = 310,000); B-score at 10 µM; HEK293 M3R/inducible RGS4, carbachol calcium flux Fluo4; hits give low values;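 active means B-score of the integrated calcium signal more than 4 SD below the library mean, with starting fluorescence not abnormally high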;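 further: negative B-score means reduced calcium response which marks RGS4 activation or potentiation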
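System: HEK293 FlpIn-TREx cells, stable M3R, doxycycline-inducible RGS4. Timing: overnight RGS4 induction, 30 min dye load 37 °C, 20 min compound RT. Also added: carbachol, ECmax concentration. Measured by: Fluo4 fluorescence kinetic imaging of calcium. Evaluation: integrated calcium ratio converted to B score.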
RGS4 inh = human RGS4 inhibition; B-score at 10 µM; actives 0.45% (n = 310,000); AID 463165; HEK293 M3R/RGS4 inducible, Fluo-4 calcium flux; hits give high values; triggered by carbachol at its EC20; P49798;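 active means B-score, a plate-corrected calcium signal, over three deviations above library mean, with baseline fluorescence within five deviations of library mean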;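 further: RGS4 expression induced by doxycycline in cells with stable M3 receptor; B-score is computed from the integrated fluorescence ratio over baseline after carbachol; higher B-score means a larger calcium signal and so more RGS4 inhibition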
Target sequence (P49798 whole entry, looked up): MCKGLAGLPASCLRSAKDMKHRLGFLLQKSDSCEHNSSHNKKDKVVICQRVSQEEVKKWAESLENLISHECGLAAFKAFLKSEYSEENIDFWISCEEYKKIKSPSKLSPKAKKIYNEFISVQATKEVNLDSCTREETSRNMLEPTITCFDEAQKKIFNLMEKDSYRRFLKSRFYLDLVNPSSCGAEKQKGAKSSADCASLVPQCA
MrgX1 antagonist = antagonists of human MrgX1 receptor. Q96LB2. MRGX1-HEK293 calcium flux, Fluo-4, BAM8-22 antagonism; hits give low values. B-score at 10 µM. actives 1.3% (n = 310,000). AID 588676;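 active means calcium-response B-score plate-corrected more than 3 library SD below zero, starting fluorescence within 5 deviations, no agonist response on first addition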;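 further: peak minus trough fluorescence over baseline after final BAM8-22 challenge near maximal dose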
Target sequence (Q96LB2 whole entry, looked up): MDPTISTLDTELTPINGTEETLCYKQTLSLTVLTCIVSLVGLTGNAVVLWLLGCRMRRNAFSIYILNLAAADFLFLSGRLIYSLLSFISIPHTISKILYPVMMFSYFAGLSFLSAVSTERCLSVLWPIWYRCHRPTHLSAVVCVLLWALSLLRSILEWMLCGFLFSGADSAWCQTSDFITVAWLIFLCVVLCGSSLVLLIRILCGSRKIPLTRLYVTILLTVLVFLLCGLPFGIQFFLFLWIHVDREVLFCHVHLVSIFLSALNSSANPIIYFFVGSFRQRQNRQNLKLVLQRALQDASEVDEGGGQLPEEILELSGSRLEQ
MrgX1 PAM = human MrgX1 positive allosteric modulation, primary screen; Q96LB2; MrgX1-HEK293, Fluo-4 calcium flux, FDSS; hits give high values; B-score at 10 µM; actives 0.63% (n = 310,000);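 active means plate-corrected calcium response at least 3 library SD above typical, normal starting fluorescence, not activating the receptor alone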;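 further: compound read alongside a low EC10 to EC30 dose of BAM8-22 agonist; peak minus trough fluorescence over baseline measured at the second addition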
MrgX1 agonist = human MrgX1 receptor agonism, primary screen; Q96LB2; B-score at 10 µM; actives 0.44% (n = 310,000); MrgX1-HEK293 cells, Fluo-4 calcium fluorescence, agonist mode; hits give high values;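 active means calcium response B-score plate-corrected fluorescence ratio at least 3 library SD, with starting fluorescence B-score inside 5 SD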
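Material: MrgX1-expressing HEK293 cells; input: 15,000 cells per well; doses: test compound given as first of three sequential additions; schedule: overnight plating before 1 h dye loading; technique: Fluo-4 NW calcium-flux fluorescence, kinetic read; evaluation: baseline-normalised fluorescence change ratio, B-scored; control set: plate-wise positive and negative controls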
RGS4 activ val = confirmation of RGS4 activators; HEK293 M3R/RGS4 inducible, carbachol calcium flux Fluo4; shares compounds with RGS4 pot; inhibition, % at 10 µM; actives 89% (n = 1,100);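 active means inhibition above 3 SD of the buffer control wells, cut at about 41% in these data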;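 further: signal is the integrated peak-minus-minimum Fluo4 fluorescence over baseline ratio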
RGS4 act ctr = counter-screen for RGS4 activators: effect in non-induced cells. shares compounds with RGS4 pot. HEK293 M3R non-induced RGS4, Fluo4 calcium flux; after carbachol challenge at its EC90. inhibition, % at 10 µM. actives 82% (n = 1,100). AID 602283;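 active means inhibition exceeding 3 SD of buffer-only control wells, cut at about 26% in these data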;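 further: percent drop in integrated peak-minus-baseline over baseline Fluo4 ratio after carbachol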
A number is an active result; n = inactive; x = no result shown. In the library only some 3.5% were active in any assay of this set; here they are far more common.

SMILES	RGS4 pot	RGS4 inh	MrgX1 antagonist	MrgX1 PAM	MrgX1 agonist	others
O=[N+]([O-])c1c(NCCCO)cc(Sc2ccc(Cl)cc2)c2nonc12	n	n	n	n	n
c1ccc(-n2nnnc2Cc2nnnn2-c2ccccc2)cc1	n	n	n	n	n
CN(Cc1ccno1)Cc1cn(Cc2ccccc2)nc1-c1ccc2c(c1)OCO2	n	n	n	n	n
Cc1cc(C)n(S(=O)(=O)c2ccc3ccccc3c2)n1	-7.92	n	n	n	n	RGS4 activ val=75.5;RGS4 act ctr=83.8
Cc1[nH]nc2c1C(c1ccc(F)cc1)C1=C(CC(C)(C)CC1=O)N2 (stereo not given)	-9.67	n	n	n	n	RGS4 activ val=n;RGS4 act ctr=n
Cc1ccc2c(c1)c1c(n2C)C(C(N)=O)CCC1 (stereo not given)	n	n	n	n	n
CCc1nnc(NC(=O)CSc2nnc(CCc3nc4ccccc4[nH]3)n2C)s1	n	n	n	n	n
OC(CN1CCCCC1)CN(c1ccccc1)c1ccccc1 (stereo not given)	-9.8	n	n	n	n	RGS4 activ val=90;RGS4 act ctr=58
COc1ccc(C(=O)OCCN2C(=O)c3ccccc3C2=O)cc1	-8.67	n	n	n	n	RGS4 activ val=40.0;RGS4 act ctr=83.8
CN(C)C(C)(C)/C=C/C(O)(c1ccccc1)c1ccccc1	-8.7	n	n	n	n	RGS4 activ val=88;RGS4 act ctr=64
CCn1c(=NC(=O)CS(=O)(=O)c2ccc(C)cc2)sc2cccc(OC)c21	n	n	n	n	n
CC(=O)c1ccc(S(=O)(=O)NC2CC(=O)N(c3ccc(C)c(C)c3)C2)cc1 (stereo not given)	n	n	n	n	n
Cc1cc(=O)oc2c(C(=O)/C=C/c3ccccc3)c(O)ccc12	n	n	n	n	n
O=C(NCCCn1ccnc1)C1CCCN(S(=O)(=O)c2ccc(F)cc2)C1 (stereo not given)	n	n	n	n	n
O=C(Nc1ccc(Cl)cc1)N(C1=NCCC1)c1ccc(OC(F)F)cc1	-10	n	n	n	n	RGS4 activ val=92;RGS4 act ctr=92
C[n+]1ccccc1/C=C/c1ccc([N+](=O)[O-])cc1	n	n	n	n	n
CC(=O)C1=C(O)C(=O)N(c2ccccn2)C1c1ccccc1[N+](=O)[O-] (stereo not given)	n	n	n	n	n
C/C(=C\C=C(C#N)C#N)c1cc(C#N)c(N)o1	-8.3	n	x	x	x	RGS4 activ val=62;RGS4 act ctr=57
COc1ccc(C(=O)NNC(=S)NC(=O)c2cc(-c3ccccc3)nc3ccccc23)cc1	n	n	-6.8	n	n
CCCC[C@@H]1CNCCN1CCc1cc(C(F)(F)F)cc(C(F)(F)F)c1	-7.88	n	n	n	n	RGS4 activ val=93.0;RGS4 act ctr=85.8
CC(C)N1CCN(Cc2ccc(-c3ccccc3)cc2)CC1CCO (stereo not given)	n	n	n	n	n
CC(=O)c1ccc(N2CCN(CC(O)COC(c3ccccc3)c3ccccc3)CC2)cc1 (stereo not given)	-7.7	n	n	n	n	RGS4 activ val=62;RGS4 act ctr=84
Cn1c(=O)c2c(ncn2CCOc2ccc(F)cc2)n(C)c1=O	-8.91	n	n	n	n	RGS4 activ val=n;RGS4 act ctr=n
CCOc1cc(CNS(=O)(=O)c2ccc3c(c2)CC(=O)N3C)cc(OCC)c1OCC	n	n	n	n	n
CCOC(=O)c1c(NC(=O)c2cccc(N3C(=O)CCC3=O)c2)sc2c1CCN(CC)C2	-9.8	n	n	n	n	RGS4 activ val=90.5;RGS4 act ctr=44.3
SMILES	RGS4 pot	RGS4 inh	MrgX1 antagonist	MrgX1 PAM	MrgX1 agonist	others
CCOC(=O)c1ccc(CNCc2ccccc2)cc1	-12	n	n	n	n	RGS4 activ val=87.0;RGS4 act ctr=28.8
Cn1c(CS/C(N)=N/N=C/c2ccccc2)c(Br)c(=O)n1-c1ccccc1	n	n	n	n	46
Cc1nn(C)c(C)c1CN(Cc1nc(-c2cc(F)ccc2F)oc1C)C1CC1	n	n	n	n	n
CC1(C)N=C(SCC(=O)Nc2ccc(Cl)cc2)C(c2ccccc2)=N1	n	n	n	n	n
CSc1nsc(SC)c1C(=O)Nc1ccc(C(C)(C)C)cc1	-11.4	n	n	n	n	RGS4 activ val=93.0;RGS4 act ctr=79.3
CC(C)(C)c1cc(-c2csc(Nc3ccccc3)[n+]2Cc2ccc(C(=O)O)cc2)cc(C(C)(C)C)c1O	-10.8	n	-9.48	n	n	RGS4 activ val=93.5;RGS4 act ctr=97.3
Cc1nn(-c2ccccc2)c(C)c1NC(=O)COC(=O)c1ccc(O)cc1O	-10	n	n	n	n	RGS4 activ val=52;RGS4 act ctr=n
OC(CCN1CCCCC1)(c1ccccc1)C1CCCCC1 (stereo not given)	n	n	n	n	n
CCOC(=O)C1CCCN(C(=O)c2ccc3nc(-c4cccc(OC)c4)oc3c2)C1 (stereo not given)	-8.65	n	n	n	n	RGS4 activ val=53.5;RGS4 act ctr=83.8
COc1ccccc1OCCNC(=O)C1CC(=O)N(c2cccc(SC)c2)C1 (stereo not given)	n	n	n	n	n
Cn1cc(C(C[N+](=O)[O-])c2ccccc2)c2ccccc21 (stereo not given)	n	n	n	n	n
CC[N+]1(C)CCC(=C2c3ccccc3CC(=O)c3sccc32)CC1 (stereo not given)	-10.8	n	-6.66	n	n	RGS4 activ val=95.0;RGS4 act ctr=84.3
S=C(NCc1ccco1)N1CCN(C(c2ccccc2)c2ccccc2)CC1	-9.76	n	n	n	n	RGS4 activ val=65.5;RGS4 act ctr=n
CN(CCOC(=O)C1c2ccccc2Oc2ccccc21)C(C)(C)C	-7.9	n	n	n	n	RGS4 activ val=93;RGS4 act ctr=96
CC(=O)N1c2ccccc2C(C)CC12CCCCC2 (stereo not given)	-7.8	n	n	n	n	RGS4 activ val=86;RGS4 act ctr=37
Oc1ccc(Cl)cc1/C=C/c1ccc2cccc(O)c2n1	n	n	x	x	x
COc1cccc(NC(=O)[C@@H](NC(=O)N2CCn3c2nc2ccccc23)C(C)C)c1	n	n	n	n	n
Cc1ccc(/C(O)=C2/C(=O)C(=O)N(CCCn3ccnc3)C2c2ccccn2)cc1 (stereo not given)	n	n	x	x	x
N=c1c2c(-c3ccccc3)c(-c3ccccc3)oc2ncn1CCN1CCOCC1	-8.96	n	n	n	n	RGS4 activ val=58.5;RGS4 act ctr=83.8
Cc1nc(-c2ccc(S(=O)(=O)NCc3ccccn3)s2)cs1	n	n	n	n	n
COc1cccc(NC(=O)NNC(=O)CCc2ccc(O)c(O)c2)c1	n	n	n	n	n
O=C1CC(N2CCN(C/C=C/c3ccccc3)CC2)C(=O)N1Cc1cccs1 (stereo not given)	-7.9	n	n	n	n	RGS4 activ val=94;RGS4 act ctr=26
Cn1cnnc1Sc1ccc(/C=C/C(=O)c2ccc(O)cc2)cc1[N+](=O)[O-]	n	n	n	n	n
O=S(=O)(Nc1ccccn1)c1cc(Cl)ccc1Cl	n	n	n	n	n
CC(C)Nc1nc(NC(C)C)nc(N(C#N)CCOc2ccc(Cl)cc2Cl)n1	-7.8	n	n	n	n	RGS4 activ val=63;RGS4 act ctr=84
